This is an account of results in ChEMBL document CHEMBL2417545, “6-methoxy-7-benzofuranoxy and 6-methoxy-7-indolyloxy analogues of 2-[2-(2,6-Dimethoxyphenoxy)ethyl]aminomethyl-1,4-benzodioxane (WB4101):1 discovery of a potent and selective α1D-adrenoceptor antagonist” (J Med Chem, 2013).

The target of experiment [1] is T1, Alpha-1D adrenergic receptor (Homo sapiens, UniProt P25100).
T1 sequence (P25100 whole entry): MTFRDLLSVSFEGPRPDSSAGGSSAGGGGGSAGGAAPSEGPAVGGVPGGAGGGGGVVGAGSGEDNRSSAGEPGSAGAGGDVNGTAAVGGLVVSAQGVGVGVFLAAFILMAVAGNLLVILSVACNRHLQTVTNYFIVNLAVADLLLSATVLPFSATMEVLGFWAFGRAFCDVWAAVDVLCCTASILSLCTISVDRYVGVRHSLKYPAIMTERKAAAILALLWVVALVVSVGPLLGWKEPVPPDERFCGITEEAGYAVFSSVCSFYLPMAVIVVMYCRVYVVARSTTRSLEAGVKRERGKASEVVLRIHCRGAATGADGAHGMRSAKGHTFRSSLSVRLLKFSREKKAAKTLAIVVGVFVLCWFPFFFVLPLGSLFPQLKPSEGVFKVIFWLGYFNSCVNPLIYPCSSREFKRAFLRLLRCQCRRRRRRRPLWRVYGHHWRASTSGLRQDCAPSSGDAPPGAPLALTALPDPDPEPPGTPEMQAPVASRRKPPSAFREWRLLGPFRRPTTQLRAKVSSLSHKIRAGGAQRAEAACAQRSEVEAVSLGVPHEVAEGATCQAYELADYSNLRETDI
The experiment in a line: Displacement of [3H]prazosin from human alpha-1D adrenoreceptor expressed in CHO cells after 30 mins. The experiment is classed as cell-based. The method in brief:
(§1)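 Membranes from CHO cells expressing each α₁-AR subtype, incubated 30 min at 25 °C in 50 mM Tris HCl pH 7.7 with 10 μM pargyline and 0.1% ascorbic acid, plus 0.5 nM [³H]prazosin and varying test compound concentrations. Nonspecific binding was defined with 1 μM prazosin.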

The target of experiment [2] is T2, Alpha-1A adrenergic receptor (Homo sapiens, UniProt P35348).
T2 sequence (P35348 whole entry): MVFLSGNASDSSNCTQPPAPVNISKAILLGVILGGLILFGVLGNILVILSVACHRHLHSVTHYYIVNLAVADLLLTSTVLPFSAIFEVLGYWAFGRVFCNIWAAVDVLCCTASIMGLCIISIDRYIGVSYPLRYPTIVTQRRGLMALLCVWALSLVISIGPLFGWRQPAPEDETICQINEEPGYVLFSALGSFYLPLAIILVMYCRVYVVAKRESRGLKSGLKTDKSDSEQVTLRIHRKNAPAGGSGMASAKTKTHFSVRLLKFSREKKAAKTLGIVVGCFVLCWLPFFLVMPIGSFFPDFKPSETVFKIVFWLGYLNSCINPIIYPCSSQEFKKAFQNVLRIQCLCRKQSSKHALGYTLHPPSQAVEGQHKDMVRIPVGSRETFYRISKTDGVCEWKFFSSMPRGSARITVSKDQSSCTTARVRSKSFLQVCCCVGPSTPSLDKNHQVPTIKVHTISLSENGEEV
Description: Displacement of [3H]prazosin from human alpha-1A adrenoreceptor expressed in CHO cells after 30 mins. The experiment is classed as cell-based. Summed up:
as §1

Experiment [3] addresses T3, 5-hydroxytryptamine receptor 1A (Rattus norvegicus, UniProt P19327).
T3 sequence (P19327 whole entry): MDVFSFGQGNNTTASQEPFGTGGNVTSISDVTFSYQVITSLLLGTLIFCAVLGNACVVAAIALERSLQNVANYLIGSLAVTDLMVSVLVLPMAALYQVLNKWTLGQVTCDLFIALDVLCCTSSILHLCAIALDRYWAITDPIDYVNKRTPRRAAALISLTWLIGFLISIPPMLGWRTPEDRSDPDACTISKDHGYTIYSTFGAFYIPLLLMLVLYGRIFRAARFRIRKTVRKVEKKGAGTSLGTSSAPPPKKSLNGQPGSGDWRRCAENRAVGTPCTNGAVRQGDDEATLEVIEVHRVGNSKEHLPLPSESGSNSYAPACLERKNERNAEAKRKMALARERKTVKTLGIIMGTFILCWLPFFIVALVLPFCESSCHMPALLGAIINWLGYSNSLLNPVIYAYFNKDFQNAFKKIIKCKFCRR
The experiment in a line: Displacement of [3H]-8-OHDPAT from 5-HT1A receptor in rat hippocampal membranes after 30 mins. The format is cell membranes, Hippocampus, Membrane.

Experiment [4] addresses T4, Alpha-1B adrenergic receptor (Homo sapiens, UniProt P35368).
T4 sequence (P35368 whole entry): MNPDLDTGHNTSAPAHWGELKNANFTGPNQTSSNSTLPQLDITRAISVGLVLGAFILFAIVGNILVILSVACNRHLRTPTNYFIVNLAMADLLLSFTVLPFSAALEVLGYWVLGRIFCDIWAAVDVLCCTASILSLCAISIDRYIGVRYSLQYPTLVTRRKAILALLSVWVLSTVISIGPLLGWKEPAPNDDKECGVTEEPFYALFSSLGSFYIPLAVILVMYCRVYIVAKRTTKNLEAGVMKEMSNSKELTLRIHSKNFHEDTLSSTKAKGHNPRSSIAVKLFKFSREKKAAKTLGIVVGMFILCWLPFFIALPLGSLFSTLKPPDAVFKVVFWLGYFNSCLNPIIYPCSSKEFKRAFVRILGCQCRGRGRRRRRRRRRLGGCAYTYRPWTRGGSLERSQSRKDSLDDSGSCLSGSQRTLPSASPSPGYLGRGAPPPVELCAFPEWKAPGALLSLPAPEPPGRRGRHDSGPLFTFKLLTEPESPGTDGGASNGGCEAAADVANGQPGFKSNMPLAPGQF
Description: Displacement of [3H]prazosin from human alpha-1B adrenoreceptor expressed in CHO cells after 30 mins. The experiment is classed as cell-based. Summed up: as §1

As for `COc1ccc2c(c1OCCNC[C@@H]1COc3ccccc3O1)OCC2`, the Ki in experiment [1] is 18.2 nM; in experiment [2] it was 17 nM; in experiment [3] it was 162 nM; in experiment [4], 162 nM.
For `COc1ccc2ccoc2c1OCCNC[C@@H]1COc2ccccc2O1`, the Ki in experiment [1] was 18.2 nM; in experiment [2], 9.12 nM; in experiment [3], 11 nM; in experiment [4], 126 nM.
Take `COc1ccc2cc[nH]c2c1OCCNC[C@@H]1COc2ccccc2O1`: the Ki in experiment [1] is 1350 nM; in experiment [2], 437 nM; in experiment [3], 1700 nM; in experiment [4], 1910 nM.
As for `COc1ccc2c(c1OCCNC[C@@H]1COc3ccccc3O1)NCC2`, the Ki in experiment [1] was 83.2 nM; in experiment [2], 31.6 nM; in experiment [3], 219 nM; in experiment [4], 372 nM.
